Data: publication PMC2668958 (Combinatorial chemistry & high throughput screening, 2008)

Legend:
Glucocerebrosidase (GC) [1] = molecular target: T1, Glucocerebrosidase (GC) (Homo sapiens, UniProt P04062, R534H); assay: "blue" GC enzyme kinetic assay, 384-well; assay type: biochemical; settings: substrate of "blue" assay, 1.9 nM enzyme
T1 sequence (P04062 40-536 R534H): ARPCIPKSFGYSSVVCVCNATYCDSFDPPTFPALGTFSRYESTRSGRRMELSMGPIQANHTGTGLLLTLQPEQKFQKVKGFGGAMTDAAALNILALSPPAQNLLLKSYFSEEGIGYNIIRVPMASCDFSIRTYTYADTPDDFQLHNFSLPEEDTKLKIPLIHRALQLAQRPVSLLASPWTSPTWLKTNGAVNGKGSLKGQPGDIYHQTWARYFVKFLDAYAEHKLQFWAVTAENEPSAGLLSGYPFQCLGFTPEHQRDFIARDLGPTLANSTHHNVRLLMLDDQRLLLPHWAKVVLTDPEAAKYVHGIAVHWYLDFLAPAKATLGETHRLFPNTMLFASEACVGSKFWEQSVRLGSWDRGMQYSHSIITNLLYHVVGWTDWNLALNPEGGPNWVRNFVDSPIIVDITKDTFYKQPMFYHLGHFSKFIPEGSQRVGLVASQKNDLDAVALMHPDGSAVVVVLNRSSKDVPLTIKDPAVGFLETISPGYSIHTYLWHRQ
Procedure, shortened: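 384-well format. 1.9 nM GC in pH 5.9 buffer (50 mM citric acid, 176 mM K2HPO4, 0.01% Tween-20, 10 mM sodium taurocholate). Reaction started with 4MU-β-Glc at final 3000–23.4 μM (1:2 series, eight levels), run at RT. Separate plates were stopped with 1 M NaOH/1 M glycine pH 10 at 2, 4, 6, 8, 10 and 12 min and read at 440 nm. Product was quantified from a 4-methylumbelliferone standard curve.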

Glucocerebrosidase (GC) [2] = molecular target: T1, Glucocerebrosidase (GC); assay: Res-β-Glc; assay type: biochemical
Glucocerebrosidase (GC) [3] = molecular target: T1, Glucocerebrosidase (GC); assay: 4MU-β-Glc; assay type: biochemical; settings: read-out: IC50 in the "blue" GC assay; known GC inhibitors; 800 μM 4MU-β-Glc, 1.9 nM enzyme
[4] = CBE solutions in DMSO left at RT for more than a few hours (data not shown)
Glucocerebrosidase (GC) [5] = molecular target: T1, Glucocerebrosidase (GC); assay: "red" GC enzyme kinetic assay, 384-well; assay type: biochemical; settings: substrate of "red" assay, 1.9 nM enzyme
Procedure, shortened: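 Kinetics were run in 384-well plates with 1.9 nM GC in pH 5.9 citrate/K2HPO4 buffer containing 0.01% Tween-20 and 10 mM sodium taurocholate. Res-β-Glc was added at final 100, 60, 40, 20, 10, 5 and 2.5 μM at RT, with no stop step. One plate was read continuously for 610 nm emission at 2 min intervals. Product was converted using a resorufin standard curve in assay buffer.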

[6] = varied substrate concentrations

SMILES: Cc1cc(=O)oc2cc(O[C@@H]3O[C@H](CO)[C@@H](O)[C@H](O)[C@H]3O)ccc12 [4MU-β-Glc, 4-methylumbelliferyl β-D-glucopyranoside]
- Vmax (Glucocerebrosidase (GC) [1]): 1.56 pmol/min
- Km (Glucocerebrosidase (GC) [1]; [6]): 768 µM

SMILES: O[C@H]1[C@H](O)[C@@H](O)[C@@H]2O[C@@H]2[C@@H]1O [CBE, Conduritol β-epoxide]
- IC50 (Glucocerebrosidase (GC) [2]; read-out: IC50 in the "red" GC assay, known GC inhibitors, 30 μM Res-β-Glc, 1.9 nM enzyme): 13 µM
- IC50 (Glucocerebrosidase (GC) [3]): 15.4 µM
- shift of IC50 value [4]: 2- to 10 fold

SMILES: N.N.[Cl][Pt][Cl] [Cisplatin]
- GC inhibitory activity on hit confirmation (Glucocerebrosidase (GC) [2]; neat samples of primary hits, "red" GC enzyme assay): inactive

SMILES: O=c1ccc2nc3ccc(O[C@@H]4O[C@H](CO)[C@@H](O)[C@H](O)[C@H]4O)cc3oc-2c1 [Res-β-Glc, Resorufin β-D-glucopyranoside]
- Vmax (Glucocerebrosidase (GC) [5]): 7.11 pmol/min
- Km (Glucocerebrosidase (GC) [5]; [6]): 33 µM

SMILES: CN[C@@H](C)[C@H](O)c1ccccc1 [compound 1, (-)-Ephedrine hemisulfate]
- IC50 (Glucocerebrosidase (GC) [2]): 0.79 µM

SMILES: O=C(/C=C/c1ccc(O)cc1)c1ccc(O)cc1O [compound 2, Isoliquiritigenin]
- IC50 (Glucocerebrosidase (GC) [2]): 2.57 µM

SMILES: CC[N+](CC)(CC)CCOc1cccc(OCC[N+](CC)(CC)CC)c1OCC[N+](CC)(CC)CC [compound 3, Gallamine triethiodide]
- IC50 (Glucocerebrosidase (GC) [2]): 3.59 µM

SMILES: C[N+]1(C)CCN(c2ccccc2)CC1 [compound 6, 1,1-Dimethyl-4-phenyl-piperazinium iodide]
- IC50 (Glucocerebrosidase (GC) [2]): 6.8 µM

SMILES: O=c1c2ccccc2[se]n1-c1ccccc1 [compound 10, Ebselen]
- IC50 (Glucocerebrosidase (GC) [2]): 0.63 µM
